Results taken from PubChem BioAssay AID588732 (Vanderbilt Specialized Chemistry Center, 2011).
Activity calls are given as the source filed them.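 Rule for the calls: active = compound shifting glutamate potency twofold either way, or pushing peak response under 75% or over a set limit; inactive = the rest.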

Target: Metabotropic glutamate receptor 8 (Rattus norvegicus) (UniProt P70579)
Assay: rat mGlu8 allosteric modulation, glutamate curve shift, profiling panel, selectivity assay for mGlu5 PAM project, thallium flux, HEK/GIRK cells (AID 588732)
Conditions: glutamate CRC shift, at 10 µM; for Emax: measured here: glutamate max response with compound
How it was run: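 Material: rat mGlu8 HEK/GIRK cells / Doses: 10 µM test compound, single dose / Benchmarks: glutamate curve without test compound as reference / Technique: FluoZin2 thallium-flux slope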

Sequence of Metabotropic glutamate receptor 8 (Rattus norvegicus) (P70579 whole entry, looked up): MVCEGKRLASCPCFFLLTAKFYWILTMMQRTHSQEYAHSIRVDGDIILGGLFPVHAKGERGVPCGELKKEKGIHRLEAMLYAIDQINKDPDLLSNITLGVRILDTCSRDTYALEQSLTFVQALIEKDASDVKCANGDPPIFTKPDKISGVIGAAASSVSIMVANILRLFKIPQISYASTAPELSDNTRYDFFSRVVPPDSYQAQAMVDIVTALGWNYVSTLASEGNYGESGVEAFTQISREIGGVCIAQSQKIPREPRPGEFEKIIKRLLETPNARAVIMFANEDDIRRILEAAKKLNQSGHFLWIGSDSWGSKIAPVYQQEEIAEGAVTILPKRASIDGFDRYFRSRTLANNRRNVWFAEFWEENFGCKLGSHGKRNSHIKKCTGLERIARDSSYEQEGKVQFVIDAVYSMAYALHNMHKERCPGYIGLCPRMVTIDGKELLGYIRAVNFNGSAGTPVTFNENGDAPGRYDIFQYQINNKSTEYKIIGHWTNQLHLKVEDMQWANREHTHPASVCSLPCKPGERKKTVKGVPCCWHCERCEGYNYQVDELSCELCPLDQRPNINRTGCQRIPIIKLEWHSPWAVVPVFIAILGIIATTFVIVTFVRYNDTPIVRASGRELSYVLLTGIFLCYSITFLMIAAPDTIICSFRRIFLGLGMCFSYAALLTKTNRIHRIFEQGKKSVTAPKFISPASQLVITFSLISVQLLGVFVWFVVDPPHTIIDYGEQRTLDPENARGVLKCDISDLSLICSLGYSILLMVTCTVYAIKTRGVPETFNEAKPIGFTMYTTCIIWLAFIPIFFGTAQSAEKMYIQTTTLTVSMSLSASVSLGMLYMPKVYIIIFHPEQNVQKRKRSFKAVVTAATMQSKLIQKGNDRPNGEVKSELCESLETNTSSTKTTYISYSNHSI

fold shift | Emax | Structure (SMILES)
1.36 (inactive) | 89% | C[C@@H](NC(=O)c1ccc(C#Cc2cccc(F)c2)cn1)C(C)(C)O
1.1 (inactive) | 92% | CC1(NC(=O)c2ccc(C#Cc3cccc(F)c3)cn2)COC1
